Data reported in ChEMBL document CHEMBL1177786, “Synthesis of novel beta-carbolines with efficient DNA-binding capacity and potent cytotoxicity” (Bioorg Med Chem Lett, 2010).
Counter-ions that a name gives are not always drawn. The source made the active and inactive calls. No cut-off for these calls is given here.

Columns and labels:
KB = assay: Cytotoxicity against human KB cells by MTT assay; type: functional, cell-based
In short: (§1)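 MTT assay in human tumour lines. IC50 is the compound concentration giving a 50% drop in optical density relative to untreated cells. Values are means of three independent determinations.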

HepG2 = assay: Cytotoxicity against human HepG2 cells by MTT assay; type: functional, cell-based; in short: as §1
786-0 = assay: Cytotoxicity against human 786-0 cells by MTT assay; type: functional, cell-based; in short: as §1
Calf thymus DNA [1] = assay: Binding affinity to calf thymus DNA assessed as change in melting temperature at drug/DNA ratio 0.2 at pH 7.4; type: nucleic-acid assay; conditions: Bos taurus
In short: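 Thermal denaturation of calf thymus DNA in PE buffer (1 mM Na₂HPO₄, 0.1 mM EDTA, pH 7.4), drug/DNA ratio 0.2; ΔTm taken as Tm of drug–DNA complex minus Tm of DNA alone.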

OS-RC-2 = assay: Cytotoxicity against human OS-RC2 cells by MTT assay; type: functional, cell-based; in short: as §1
CWR22R = assay: Cytotoxicity against human 22Rv1 cells by MTT assay; type: functional, cell-based; in short: as §1
769-P = assay: Cytotoxicity against human 769-P cells by MTT assay; type: functional, cell-based; in short: as §1
[2] = Cytotoxicity against human BCG823 cells by MTT assay; type: functional, cell-based; in short: as §1
MCF7 = assay: Cytotoxicity against human MCF7 cells by MTT assay; type: functional, cell-based; in short: as §1
HT-29 = assay: Cytotoxicity against human HT-29 cells by MTT assay; type: functional, cell-based; in short: as §1
A-375 = assay: Cytotoxicity against human A375 cells by MTT assay; type: functional, cell-based; in short: as §1
Calf thymus DNA [3] = assay: Binding affinity to calf thymus DNA assessed as fluorescence quenching at 10 uM by spectrofluorimeter analysis; type: nucleic-acid assay; conditions: Bos taurus
In short: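 Compound held fixed at […] in PE buffer (1 mM Na₂HPO₄, 0.1 mM EDTA, pH 7.4), titrated with CT-DNA. Fluorescence quenching recorded on a spectrofluorometer, excitation 372 nm.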

Calf thymus DNA [4] = assay: Binding affinity to calf thymus DNA at pH 7.4 by UV-vis spectroscopy; type: nucleic-acid assay; conditions: Bos taurus
In short: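 UV absorption spectra recorded in PE buffer (1 mM Na₂HPO₄, 0.1 mM EDTA, pH 7.4) with CT-DNA increasing from 0.0 to 0.2 mM. Quartz cells with 10 mm path, room temperature.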

CCN(CC)CCCNCc1cc2c3ccccc3n(C)c2cn1
IC50 (KB): 59.7 µM
IC50 (HepG2): 96.1 µM
IC50 (786-0): 87.6 µM
ΔTm (Calf thymus DNA [1]): 24.5 °C
IC50 (OS-RC-2): > 100 µM
IC50 (CWR22R): > 100 µM
IC50 (769-P): > 100 µM
IC50 [2]: > 100 µM
IC50 (MCF7): > 100 µM
IC50 (HT-29): 35.7 µM
IC50 (A-375): > 100 µM

COc1cccc2c1C(=O)c1c(O)c3c(c(O)c1C2=O)C[C@@](O)(C(=O)CO)C[C@@H]3O[C@H]1C[C@H](N)[C@H](O)[C@H](C)O1 [DOXORUBICIN HYDROCHLORIDE]
IC50 (KB): 0.6 µM
IC50 (HepG2): 1 µM
IC50 (786-0): 3.1 µM
IC50 (OS-RC-2): < 1 µM
IC50 (CWR22R): < 1 µM
IC50 (769-P): 11.5 µM
IC50 [2]: < 1 µM
IC50 (HT-29): 4.2 µM
IC50 (A-375): 17.2 µM

CC(=O)O[C@H]1C(=O)[C@@]2(C)[C@H]([C@H](OC(=O)c3ccccc3)[C@]3(O)C[C@H](OC(=O)[C@H](O)[C@@H](NC(=O)c4ccccc4)c4ccccc4)C(C)=C1C3(C)C)[C@]1(OC(C)=O)CO[C@@H]1C[C@@H]2O [PACLITAXEL]
IC50 (KB): 0.08 µM
IC50 (HepG2): < 0.08 µM
IC50 (786-0): < 0.08 µM
IC50 (OS-RC-2): < 0.08 µM
IC50 (CWR22R): 0.08 µM
IC50 [2]: 1.5 µM
IC50 (MCF7): 1.3 µM
IC50 (HT-29): 0.38 µM

CCCCn1c2ccccc2c2cc(CNCCCCN(CC)CC)ncc21
IC50 (KB): 10.2 µM
IC50 (HepG2): 8 µM
IC50 (786-0): 14.1 µM
IC50 (OS-RC-2): 71.7 µM
IC50 (CWR22R): 13.5 µM
IC50 (769-P): 8 µM
IC50 [2]: 23.4 µM
IC50 (MCF7): 23.4 µM
IC50 (HT-29): 27.4 µM
IC50 (A-375): 15.2 µM

CCN(CC)CCCNCc1cc2c3ccccc3n(Cc3ccc(F)cc3)c2cn1
IC50 (KB): 33.1 µM
IC50 (HepG2): 8 µM
IC50 (786-0): 6.1 µM
IC50 (OS-RC-2): 13.6 µM
IC50 (CWR22R): 3.6 µM
IC50 (769-P): 8.5 µM
IC50 [2]: 2.6 µM
IC50 (MCF7): 31.8 µM
IC50 (HT-29): 10.2 µM
IC50 (A-375): 13.7 µM

CCN(CC)CCNCc1cc2c3ccccc3n(Cc3ccccc3)c2cn1
IC50 (KB): 8.2 µM
IC50 (HepG2): 13.1 µM
IC50 (786-0): 14.4 µM
IC50 (OS-RC-2): > 100 µM
IC50 (CWR22R): 15.9 µM
IC50 (769-P): 2 µM
IC50 [2]: 9.7 µM
IC50 (MCF7): 68.1 µM
IC50 (HT-29): 5.2 µM
IC50 (A-375): 39.1 µM

CCN(CC)CCNCc1cc2c3ccccc3n(Cc3cccc(Cl)c3)c2cn1
IC50 (KB): 21.6 µM
IC50 (HepG2): 17.7 µM
IC50 (786-0): 47.6 µM
IC50 (OS-RC-2): 52.3 µM
IC50 (CWR22R): 58.5 µM
IC50 (769-P): 19.3 µM
IC50 [2]: 37.9 µM
IC50 (MCF7): 42.2 µM
IC50 (HT-29): 19.7 µM
IC50 (A-375): 22.7 µM

CCN(CC)CCCNCc1cc2c(cn1)[nH]c1ccccc12
IC50 (KB): > 100 µM
IC50 (HepG2): 93.7 µM
IC50 (786-0): > 100 µM
ΔTm (Calf thymus DNA [1]): 12.6 °C
IC50 (OS-RC-2): 67.4 µM
IC50 (CWR22R): > 100 µM
Activity (Calf thymus DNA [3]): Active
IC50 (769-P): 75.3 µM
IC50 [2]: > 100 µM
IC50 (MCF7): > 100 µM
IC50 (HT-29): > 100 µM
Activity (Calf thymus DNA [4]): Active
IC50 (A-375): > 100 µM

CCN(CC)CCCCNCc1cc2c3ccccc3n(CCCc3ccccc3)c2cn1
IC50 (KB): 6.1 µM
IC50 (HepG2): 3.4 µM
IC50 (786-0): 9.2 µM
IC50 (OS-RC-2): 27.7 µM
IC50 (CWR22R): 7.6 µM
IC50 (769-P): 10.9 µM
IC50 [2]: 8.8 µM
IC50 (MCF7): 9.1 µM
IC50 (HT-29): 6.4 µM
IC50 (A-375): 5.8 µM

CCN(CC)CCNCc1cc2c3ccccc3n(C)c2cn1
IC50 (KB): > 100 µM
IC50 (HepG2): > 100 µM
IC50 (786-0): > 100 µM
IC50 (OS-RC-2): > 100 µM
IC50 (CWR22R): > 100 µM
IC50 (769-P): > 100 µM
IC50 [2]: 75.7 µM
IC50 (MCF7): > 100 µM
IC50 (HT-29): 41.1 µM
IC50 (A-375): > 100 µM

CCN(CC)CCNCc1cc2c3ccccc3n(CCCc3ccccc3)c2cn1
IC50 (KB): 9.7 µM
IC50 (HepG2): 7.2 µM
IC50 (786-0): 11.2 µM
IC50 (OS-RC-2): 43.9 µM
IC50 (CWR22R): 8.2 µM
IC50 (769-P): 7.3 µM
IC50 [2]: 14.2 µM
IC50 (MCF7): 27.7 µM
IC50 (HT-29): 4.2 µM
IC50 (A-375): 5.9 µM

CCN(CC)CCCCNCc1cc2c3ccccc3n(Cc3cccc(Cl)c3)c2cn1
IC50 (KB): 4.2 µM
IC50 (HepG2): 10.8 µM
IC50 (786-0): 19.4 µM
IC50 (OS-RC-2): 6.7 µM
IC50 (CWR22R): 8.6 µM
IC50 (769-P): 8.2 µM
IC50 [2]: 9.8 µM
IC50 (MCF7): 19.8 µM
IC50 (HT-29): 12.2 µM
IC50 (A-375): 12.6 µM

CCN(CC)CCCCNCc1cc2c3ccccc3n(Cc3ccccc3)c2cn1
IC50 (KB): 8.2 µM
IC50 (HepG2): 3 µM
IC50 (786-0): 6.2 µM
IC50 (OS-RC-2): 55 µM
IC50 (CWR22R): 8.9 µM
IC50 (769-P): 31 µM
IC50 [2]: 29.3 µM
IC50 (MCF7): 13.4 µM
IC50 (HT-29): 27 µM
IC50 (A-375): 16.2 µM

CCN(CC)CCCNCc1cc2c3ccccc3n(Cc3ccccc3)c2cn1
IC50 (KB): 4.9 µM
IC50 (HepG2): 4.4 µM
IC50 (786-0): 6.4 µM
ΔTm (Calf thymus DNA [1]): 15.6 °C
IC50 (OS-RC-2): 14.5 µM
IC50 (CWR22R): 7.3 µM
IC50 (769-P): 1.5 µM
IC50 [2]: 2.8 µM
IC50 (MCF7): 32.5 µM
IC50 (HT-29): 3.7 µM
IC50 (A-375): 17.5 µM

CCCCn1c2ccccc2c2cc(CNCCN(CC)CC)ncc21
IC50 (KB): 13.7 µM
IC50 (HepG2): 10.1 µM
IC50 (786-0): 37.6 µM
IC50 (OS-RC-2): > 100 µM
IC50 (CWR22R): 25.7 µM
IC50 (769-P): 7.4 µM
IC50 [2]: 20.2 µM
IC50 (MCF7): 92.8 µM
IC50 (HT-29): 7.8 µM
IC50 (A-375): 75.9 µM

CCN(CC)CCNCc1cc2c3ccccc3n(Cc3ccc(F)cc3)c2cn1
IC50 (KB): 37.1 µM
IC50 (HepG2): 9.1 µM
IC50 (786-0): 13.1 µM
IC50 (OS-RC-2): 93.6 µM
IC50 (CWR22R): 9 µM
IC50 (769-P): 8.8 µM
IC50 [2]: 10.9 µM
IC50 (MCF7): 43.6 µM
IC50 (HT-29): 36.2 µM
IC50 (A-375): 35 µM

CCN(CC)CCCNCc1cc2c3ccccc3n(Cc3cccc(Cl)c3)c2cn1
IC50 (KB): 7.8 µM
IC50 (HepG2): 11.7 µM
IC50 (786-0): 13 µM
IC50 (OS-RC-2): 8 µM
IC50 (CWR22R): 8.4 µM
IC50 (769-P): 14.3 µM
IC50 [2]: 8.1 µM
IC50 (MCF7): 17.4 µM
IC50 (HT-29): 9.3 µM
IC50 (A-375): 14.7 µM

CCN(CC)CCCCNCc1cc2c3ccccc3n(C)c2cn1
IC50 (KB): 70.6 µM
IC50 (HepG2): > 100 µM
IC50 (786-0): > 100 µM
IC50 (OS-RC-2): > 100 µM
IC50 (CWR22R): > 100 µM
IC50 (769-P): > 100 µM
IC50 [2]: > 100 µM
IC50 (MCF7): > 100 µM
IC50 (HT-29): 33.1 µM
IC50 (A-375): > 100 µM

CCN(CC)CCCCNCc1cc2c3ccccc3n(Cc3ccc(F)cc3)c2cn1
IC50 (KB): 6.5 µM
IC50 (HepG2): 2.5 µM
IC50 (786-0): 5.8 µM
IC50 (OS-RC-2): 31.7 µM
IC50 (CWR22R): 9.6 µM
IC50 (769-P): 2.9 µM
IC50 [2]: 9.4 µM
IC50 (MCF7): 20.2 µM
IC50 (HT-29): 10.1 µM
IC50 (A-375): 6.5 µM

CCN(CC)CCCNCc1cc2c3ccccc3n(CCCc3ccccc3)c2cn1
IC50 (KB): 4.8 µM
IC50 (HepG2): 3.8 µM
IC50 (786-0): 8.3 µM
ΔTm (Calf thymus DNA [1]): 18.8 °C
IC50 (OS-RC-2): 13.1 µM
IC50 (CWR22R): 7.7 µM
Activity (Calf thymus DNA [3]): Active
IC50 (769-P): 5.1 µM
IC50 [2]: 7.4 µM
IC50 (MCF7): 13.8 µM
IC50 (HT-29): 2.6 µM
Activity (Calf thymus DNA [4]): Active
IC50 (A-375): 8.9 µM

CCCCn1c2ccccc2c2cc(CNCCCN(CC)CC)ncc21
IC50 (KB): 6.2 µM
IC50 (HepG2): 4.6 µM
IC50 (786-0): 19.5 µM
ΔTm (Calf thymus DNA [1]): 20.6 °C
IC50 (OS-RC-2): 35.7 µM
IC50 (CWR22R): 8.8 µM
IC50 (769-P): 2.2 µM
IC50 [2]: 5.9 µM
IC50 (MCF7): 64.2 µM
IC50 (HT-29): 2.6 µM
IC50 (A-375): 44.2 µM
